Data: ChEMBL document CHEMBL1157974, “C18 dibenzocyclooctadiene lignans from Kadsura philippinensis” (2006)

Tests used:
Type in all cases: functional
[1] = system: Radical scavenging activity; assay: Antioxidant activity assessed as DPPH radical scavenging activity at 100 uM
Method in brief: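 Test compound in 100 mM Tris-HCl (pH 7.4) added to 500 μM DPPH in ethanol (concentration of the added solution), shaken, then left 20 min at room temperature in the dark. Absorbance read at 517 nm by UV-vis spectrophotometer; a table footnote cites a DPPH-HPLC method. Values are mean ± SD of 8 samples.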

KB = assay: Cytotoxicity against human KB cells by MTT assay; details: read-out: ED50 (the source's name)
Method in brief: (§1)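 Cells obtained from ATCC. Cytotoxicity read by MTT [3-(4,5-dimethylthiazol-2-yl)-2,5-diphenyltetrazolium bromide] colorimetric method.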

[2] = Cytotoxicity against human Hepa 59T/VGH cells by MTT assay; details: read-out: ED50 (the source's name)
HeLa = assay: Cytotoxicity against human HeLa cells by MTT assay; details: read-out: ED50 (the source's name); method in brief: as §1

SMILES	Activity [1]	EC50 (KB)	EC50 [2]	EC50 (HeLa)
O=C1O[C@H]([C@@H](O)CO)C(O)=C1O	12.5%			
COc1cc2c(c(OC)c1OC)-c1c(cc3c(c1OC)OCO3)[C@H](OC(=O)/C=C/c1ccccc1)[C@H](C)[C@H](C)C2 [KADSUPHILINS A]	1.5%	≥ 5 µg/mL	≥ 5 µg/mL	≥ 5 µg/mL
COc1c2c(cc3c1-c1c(cc4c(c1OC)OCO4)[C@H](O)[C@@H](C)[C@@H](C)C3)OCO2		≥ 5 µg/mL	≥ 5 µg/mL	≥ 5 µg/mL
C/C=C(/C)C(=O)O[C@H]1c2cc3c(c(OC)c2-c2c(cc(OC)c(OC)c2O)C[C@@H](C)[C@H]1C)OCO3 [ANGELOYLBINANKADSURIN A]	2.3%	≥ 5 µg/mL	≥ 5 µg/mL	≥ 5 µg/mL
COc1cc2c(c(O)c1OC)-c1c(cc3c(c1OC)OCO3)[C@H](OC(=O)/C=C/c1ccccc1)[C@H](C)[C@H](C)C2 [1-DEMETHYLKADSUPHILIN A]		≥ 5 µg/mL	≥ 5 µg/mL	≥ 5 µg/mL
COC1=C(OC)C(=O)[C@]23C(=C1)C[C@@H](C)[C@@]2(C)[C@@H](O)c1cc2c(cc13)OCO2 [KADSULIGNAN K]	4.6%	≥ 5 µg/mL	≥ 5 µg/mL	≥ 5 µg/mL
COc1c(O)cc2c(c1OC)-c1c(cc3c(c1OC)OCO3)C[C@H](C)[C@H](C)[C@@H]2O [KADSUPHILINS B]		≥ 5 µg/mL	≥ 5 µg/mL	≥ 5 µg/mL
C/C=C(/C)C(=O)O[C@H]1c2cc3c(c(OC)c2-c2c(cc(OC)c(OC)c2O)[C@H](OC(=O)/C(C)=C\C)[C@](C)(O)[C@H]1C)OCO3 [SCHIZANRIN J]	1.9%	≥ 5 µg/mL	≥ 5 µg/mL	≥ 5 µg/mL
